Results reported in article PMC12166256 (Clinical Pharmacology and Therapeutics, 2025).

Assay: MAD study: safety and tolerability
Format: in vivo, human
Conditions: for Abdominal pain TEAE, events / Abdominal pain TEAE, participants / Alanine aminotransferase increased TEAE, events / Alanine aminotransferase increased TEAE, participants / Any event TEAE, events / Any event TEAE, participants / Constipation TEAE, events / Constipation TEAE, participants / Diarrhea TEAE, events / Diarrhea TEAE, participants / Dry skin TEAE, events / Dry skin TEAE, participants / Dysgeusia TEAE, events / Dysgeusia TEAE, participants / Gastrointestinal disorders TEAE, events / Gastrointestinal disorders TEAE, participants / General disorders and administration site conditions TEAE, events / General disorders and administration site conditions TEAE, participants / Headache TEAE, events / Headache TEAE, participants / Injury, poisoning, and procedural complications TEAE, events / Injury, poisoning, and procedural complications TEAE, participants / Investigations TEAE, events / Investigations TEAE, participants / Medical device site reaction TEAE, events / Medical device site reaction TEAE, participants / Musculoskeletal and connective tissue disorders TEAE, events / Musculoskeletal and connective tissue disorders TEAE, participants / Nasal dryness TEAE, events / Nasal dryness TEAE, participants / Neck pain TEAE, events / Neck pain TEAE, participants / Nervous system disorders TEAE, events / Nervous system disorders TEAE, participants / Oropharyngeal pain TEAE, events / Oropharyngeal pain TEAE, participants / Reproductive system and breast disorders TEAE, events / Reproductive system and breast disorders TEAE, participants / Respiratory, thoracic, and mediastinal disorders TEAE, events / Respiratory, thoracic, and mediastinal disorders TEAE, participants / Skin and subcutaneous tissue disorders TEAE, events / Skin and subcutaneous tissue disorders TEAE, participants / Sneezing TEAE, events / Sneezing TEAE, participants / Testicular mass TEAE, events / Testicular mass TEAE, participants / Wound TEAE, events / Wound TEAE, participants: N = 8
How it was run: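 Healthy males aged 18–55 with BMI 18–30 kg/m² were followed through dosing and a 6–8-day follow-up. Checks: physical examination, clinical laboratory tests, vital signs and 12-lead ECG, with adverse events coded in MedDRA. Events of special interest: ALT ≥2×ULN, QTcF ≥500 ms, Grade ≥2 photosensitivity, symptomatic overdose. Treatment-emergent events were summarised descriptively by organ class, preferred term and dose level for all exposed participants.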

SMILES: CN1C(=O)c2cccc(OC(F)F)c2[C@H]2C[C@@H]1c1nc3ccc(-c4cnc(C5(N)CCC5)nc4)cc3n12 [Balinatunfib]
- Grade ≥ 3 TEAE, treatment-emergent SAEs, TEAEs leading to discontinuation (MAD): No participants
- Abdominal pain TEAE, events (MAD 100 mg BID): 0
- Abdominal pain TEAE, participants (MAD 100 mg BID): 0 n (%)
- Alanine aminotransferase increased TEAE, events (MAD 100 mg BID): 0
- Alanine aminotransferase increased TEAE, participants (MAD 100 mg BID): 0 n (%)
- Any event TEAE, events (MAD 100 mg BID): 3
- Any event TEAE, participants (MAD 100 mg BID): 2 (25.0) n (%)
- Constipation TEAE, events (MAD 100 mg BID): 0
- Constipation TEAE, participants (MAD 100 mg BID): 0 n (%)
- Diarrhea TEAE, events (MAD 100 mg BID): 0
- Diarrhea TEAE, participants (MAD 100 mg BID): 0 n (%)
- Dry skin TEAE, events (MAD 100 mg BID): 0
- Dry skin TEAE, participants (MAD 100 mg BID): 0 n (%)
- Dysgeusia TEAE, events (MAD 100 mg BID): 0
- Dysgeusia TEAE, participants (MAD 100 mg BID): 0 n (%)
- Gastrointestinal disorders TEAE, events (MAD 100 mg BID): 0
- Gastrointestinal disorders TEAE, participants (MAD 100 mg BID): 0 n (%)
- General disorders and administration site conditions TEAE, events (MAD 100 mg BID): 0
- General disorders and administration site conditions TEAE, participants (MAD 100 mg BID): 0 n (%)
- Headache TEAE, events (MAD 100 mg BID): 0
- Headache TEAE, participants (MAD 100 mg BID): 0 n (%)
- Injury, poisoning, and procedural complications TEAE, events (MAD 100 mg BID): 0
- Injury, poisoning, and procedural complications TEAE, participants (MAD 100 mg BID): 0 n (%)
- Investigations TEAE, events (MAD 100 mg BID): 0
- Investigations TEAE, participants (MAD 100 mg BID): 0 n (%)
- Medical device site reaction TEAE, events (MAD 100 mg BID): 0
- Medical device site reaction TEAE, participants (MAD 100 mg BID): 0 n (%)
- Musculoskeletal and connective tissue disorders TEAE, events (MAD 100 mg BID): 0
- Musculoskeletal and connective tissue disorders TEAE, participants (MAD 100 mg BID): 0 n (%)
- Nasal dryness TEAE, events (MAD 100 mg BID): 0
- Nasal dryness TEAE, participants (MAD 100 mg BID): 0 n (%)
- Neck pain TEAE, events (MAD 100 mg BID): 0
- Neck pain TEAE, participants (MAD 100 mg BID): 0 n (%)
- Nervous system disorders TEAE, events (MAD 100 mg BID): 0
- Nervous system disorders TEAE, participants (MAD 100 mg BID): 0 n (%)
- Oropharyngeal pain TEAE, events (MAD 100 mg BID): 1
- Oropharyngeal pain TEAE, participants (MAD 100 mg BID): 1 (12.5) n (%)
- Reproductive system and breast disorders TEAE, events (MAD 100 mg BID): 1
- Reproductive system and breast disorders TEAE, participants (MAD 100 mg BID): 1 (12.5) n (%)
- Respiratory, thoracic, and mediastinal disorders TEAE, events (MAD 100 mg BID): 2
- Respiratory, thoracic, and mediastinal disorders TEAE, participants (MAD 100 mg BID): 2 (25.0) n (%)
- Skin and subcutaneous tissue disorders TEAE, events (MAD 100 mg BID): 0
- Skin and subcutaneous tissue disorders TEAE, participants (MAD 100 mg BID): 0 n (%)
- Sneezing TEAE, events (MAD 100 mg BID): 1
- Sneezing TEAE, participants (MAD 100 mg BID): 1 (12.5) n (%)
- Testicular mass TEAE, events (MAD 100 mg BID): 1
- Testicular mass TEAE, participants (MAD 100 mg BID): 1 (12.5) n (%)
- Wound TEAE, events (MAD 100 mg BID): 0
- Wound TEAE, participants (MAD 100 mg BID): 0 n (%)
- Abdominal pain TEAE, events (MAD 100 mg QD): 1
- Abdominal pain TEAE, participants (MAD 100 mg QD): 1 (12.5) n (%)
- Alanine aminotransferase increased TEAE, events (MAD 100 mg QD): 3
- Alanine aminotransferase increased TEAE, participants (MAD 100 mg QD): 3 (37.5) n (%)
- Any event TEAE, events (MAD 100 mg QD): 9
- Any event TEAE, participants (MAD 100 mg QD): 4 (50.0) n (%)
- Constipation TEAE, events (MAD 100 mg QD): 0
- Constipation TEAE, participants (MAD 100 mg QD): 0 n (%)
- Diarrhea TEAE, events (MAD 100 mg QD): 2
- Diarrhea TEAE, participants (MAD 100 mg QD): 2 (25.0) n (%)
- Dry skin TEAE, events (MAD 100 mg QD): 0
- Dry skin TEAE, participants (MAD 100 mg QD): 0 n (%)
- Dysgeusia TEAE, events (MAD 100 mg QD): 0
- Dysgeusia TEAE, participants (MAD 100 mg QD): 0 n (%)
- Gastrointestinal disorders TEAE, events (MAD 100 mg QD): 3
- Gastrointestinal disorders TEAE, participants (MAD 100 mg QD): 2 (25.0) n (%)
- General disorders and administration site conditions TEAE, events (MAD 100 mg QD): 0
- General disorders and administration site conditions TEAE, participants (MAD 100 mg QD): 0 n (%)
- Headache TEAE, events (MAD 100 mg QD): 1
- Headache TEAE, participants (MAD 100 mg QD): 1 (12.5) n (%)
- Injury, poisoning, and procedural complications TEAE, events (MAD 100 mg QD): 1
- Injury, poisoning, and procedural complications TEAE, participants (MAD 100 mg QD): 1 (12.5) n (%)
- Investigations TEAE, events (MAD 100 mg QD): 3
- Investigations TEAE, participants (MAD 100 mg QD): 3 (37.5) n (%)
- Medical device site reaction TEAE, events (MAD 100 mg QD): 0
- Medical device site reaction TEAE, participants (MAD 100 mg QD): 0 n (%)
- Musculoskeletal and connective tissue disorders TEAE, events (MAD 100 mg QD): 1
- Musculoskeletal and connective tissue disorders TEAE, participants (MAD 100 mg QD): 1 (12.5) n (%)
- Nasal dryness TEAE, events (MAD 100 mg QD): 0
- Nasal dryness TEAE, participants (MAD 100 mg QD): 0 n (%)
- Neck pain TEAE, events (MAD 100 mg QD): 1
- Neck pain TEAE, participants (MAD 100 mg QD): 1 (12.5) n (%)
- Nervous system disorders TEAE, events (MAD 100 mg QD): 1
- Nervous system disorders TEAE, participants (MAD 100 mg QD): 1 (12.5) n (%)
- Oropharyngeal pain TEAE, events (MAD 100 mg QD): 0
- Oropharyngeal pain TEAE, participants (MAD 100 mg QD): 0 n (%)
- Reproductive system and breast disorders TEAE, events (MAD 100 mg QD): 0
- Reproductive system and breast disorders TEAE, participants (MAD 100 mg QD): 0 n (%)
- Respiratory, thoracic, and mediastinal disorders TEAE, events (MAD 100 mg QD): 0
- Respiratory, thoracic, and mediastinal disorders TEAE, participants (MAD 100 mg QD): 0 n (%)
- Skin and subcutaneous tissue disorders TEAE, events (MAD 100 mg QD): 0
- Skin and subcutaneous tissue disorders TEAE, participants (MAD 100 mg QD): 0 n (%)
- Sneezing TEAE, events (MAD 100 mg QD): 0
- Sneezing TEAE, participants (MAD 100 mg QD): 0 n (%)
- Testicular mass TEAE, events (MAD 100 mg QD): 0
- Testicular mass TEAE, participants (MAD 100 mg QD): 0 n (%)
- Wound TEAE, events (MAD 100 mg QD): 1
- Wound TEAE, participants (MAD 100 mg QD): 1 (12.5) n (%)
- Abdominal pain TEAE, events (MAD 200 mg BID): 0
- Abdominal pain TEAE, participants (MAD 200 mg BID): 0 n (%)
